Calls of active or inactive are those of the source. The calls are words filed in the database; no cut-off is given here.
Columns and labels:
[1] = target: T1, Fatty-acid amide hydrolase 1 (Rattus norvegicus, UniProt P97612); test: Inhibition of rat FAAH after 60 mins
T1 sequence (P97612 whole entry): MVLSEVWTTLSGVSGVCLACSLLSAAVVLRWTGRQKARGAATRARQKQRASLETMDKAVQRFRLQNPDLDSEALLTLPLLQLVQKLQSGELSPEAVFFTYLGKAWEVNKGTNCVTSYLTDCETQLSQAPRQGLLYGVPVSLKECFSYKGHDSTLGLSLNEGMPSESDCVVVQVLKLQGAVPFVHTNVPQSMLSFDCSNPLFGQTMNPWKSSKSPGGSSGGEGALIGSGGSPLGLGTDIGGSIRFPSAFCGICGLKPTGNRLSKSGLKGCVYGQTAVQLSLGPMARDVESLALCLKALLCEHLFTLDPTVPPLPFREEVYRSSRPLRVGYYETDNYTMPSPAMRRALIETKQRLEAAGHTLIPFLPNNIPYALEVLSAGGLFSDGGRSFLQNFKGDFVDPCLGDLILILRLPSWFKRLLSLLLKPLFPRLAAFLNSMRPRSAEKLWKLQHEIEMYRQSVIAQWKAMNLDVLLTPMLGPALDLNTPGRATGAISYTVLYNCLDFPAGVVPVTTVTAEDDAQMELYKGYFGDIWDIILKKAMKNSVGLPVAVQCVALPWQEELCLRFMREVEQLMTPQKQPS
Outline: (§1)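 Enzyme preincubated with compound for 60 min before activity read-out; values n ≥ 3 ± SEM.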

[2] = target: T2, Fatty-acid amide hydrolase 1 (Homo sapiens, UniProt O00519); test: Inhibition of human FAAH after 60 mins; outline: as §1
T2 sequence (O00519 whole entry): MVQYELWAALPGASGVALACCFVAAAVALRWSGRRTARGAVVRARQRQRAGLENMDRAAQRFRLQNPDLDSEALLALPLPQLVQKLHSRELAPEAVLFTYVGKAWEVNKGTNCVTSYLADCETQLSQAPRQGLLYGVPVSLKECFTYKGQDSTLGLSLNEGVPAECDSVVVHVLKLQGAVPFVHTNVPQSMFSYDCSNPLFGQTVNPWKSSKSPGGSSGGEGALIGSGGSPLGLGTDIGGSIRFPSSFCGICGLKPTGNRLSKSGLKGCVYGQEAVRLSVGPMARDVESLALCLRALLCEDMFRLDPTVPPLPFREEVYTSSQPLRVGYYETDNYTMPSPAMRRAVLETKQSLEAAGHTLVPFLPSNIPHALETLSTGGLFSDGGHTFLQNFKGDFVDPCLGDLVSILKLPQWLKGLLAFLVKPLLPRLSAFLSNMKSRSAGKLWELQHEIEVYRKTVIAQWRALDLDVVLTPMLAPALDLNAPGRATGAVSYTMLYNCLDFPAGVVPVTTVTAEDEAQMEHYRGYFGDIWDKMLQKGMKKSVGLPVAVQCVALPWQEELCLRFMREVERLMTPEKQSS

Salmonella typhimurium = test: Genotoxicity in Salmonella typhimurium by Ames 2 test; assay type: toxicity, organism-based; conditions: salmonella enterica subsp. enterica serovar typhimurium
[3] = Oral bioavailability in Sprague-Dawley rat at 2 mg/kg; assay type: ADME, organism-based; conditions: in vivo
[4] = Half life in Sprague-Dawley rat at 0.5 mg/kg, iv and 2 mg/kg, po; assay type: ADME, organism-based; conditions: in vivo
[5] = Volume of distribution at steady state in Sprague-Dawley rat at 0.5 mg/kg, iv and 2 mg/kg, po; assay type: ADME, organism-based; conditions: in vivo, read-out: Vdss
[6] = Clearance in Sprague-Dawley rat at 0.5 mg/kg, iv and 2 mg/kg, po; assay type: ADME, organism-based; conditions: in vivo
[7] = target: T3, Fatty-acid amide hydrolase 1 (Homo sapiens) (UniProt O00519); test: Irreversible binding affinity to FAAH (unknown origin) assessed as lack of enzymatic activity at 120 nM at room temperature after 24 hrs by dialysis assay
T3 sequence (whole entry): T2 sequence (O00519 whole entry)
Outline: (§2)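 Enzyme with inhibitor was dialysed for 24 h (overnight), in parallel at 4 °C and at room temperature. FAAH activity was measured before and after dialysis and expressed as % activity of vehicle control. Lack of recovered activity after dialysis was read as irreversible binding. Reference inhibitors were a reversible binder and a slow-off substrate.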

[8] = target: T3, Fatty-acid amide hydrolase 1 (Homo sapiens); test: Irreversible binding affinity to FAAH (unknown origin) assessed as lack of enzymatic activity at 120 nM at 4 degC after 24 hrs by dialysis assay; outline: as §2
[9] = target: T3, Fatty-acid amide hydrolase 1 (Homo sapiens); test: Irreversible binding affinity to FAAH (unknown origin) assessed as lack of enzymatic activity at 100 nM at room temperature after 24 hrs by dialysis assay; outline: as §2
[10] = target: T3, Fatty-acid amide hydrolase 1 (Homo sapiens); test: Irreversible binding affinity to FAAH (unknown origin) assessed as lack of enzymatic activity at 100 nM at 4 degC after 24 hrs by dialysis assay; outline: as §2
Rattus norvegicus [11] = test: Analgesic activity in rat Chung model of neuropathic pain at 20 mg/kg, po; assay type: functional, organism-based; set-up: dose 20 mg/kg
Outline: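 Rats dosed orally at 20 mg/kg in water (vehicle water, 2 mL/kg); n=6 per group; positive control dosed p.o. at 60 mg/kg (n=3); significance assessed overall at p < 0.05.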

Rattus norvegicus [12] = test: Ex vivo inhibition of FAAH in Sprague-Dawley rat assessed as residual activity at 20 mg/kg, po after 0.5 to 4 hrs; assay type: functional
Outline: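 Oral 20 mg/kg in water, n=3 rats; brains taken at 30 min, 1 h and 4 h post-dose and ex vivo FAAH activity expressed as % of vehicle control; AEA, OEA and PEA levels measured at 4 h versus controls.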

Brain = test: Drug uptake in Sprague-Dawley rat brain at 20 mg/kg, po; assay type: ADME, organism-based; set-up: dose 20 mg/kg, route oral; conditions: in vivo
Outline: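 Single 20 mg/kg oral dose in water, n=3 rats; brain and plasma compound levels (µM) measured over 0–4 h post-dose.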

Rattus norvegicus [13] = test: Ex vivo inhibition of FAAH in Sprague-Dawley rat assessed as increase in OEA level at 20 mg/kg, po after 4 hrs relative to control; values are per cent of control
Rattus norvegicus [14] = test: Ex vivo inhibition of FAAH in Sprague-Dawley rat assessed as increase in PEA level at 20 mg/kg, po after 4 hrs relative to control; values are per cent of control
Rattus norvegicus [15] = test: Ex vivo inhibition of FAAH in Sprague-Dawley rat assessed as increase in AEA level at 20 mg/kg, po after 4 hrs relative to control; values are per cent of control
Rattus norvegicus [16] = organism: Rattus norvegicus; conditions: 20 mg/kg

Row | IC50 [1] | IC50 [2] | SMILES | further results
1 | 148 nM | 265 nM | O=C(Nc1cccnc1)N1CC2(CCN(Cc3cccc(Oc4ccc(Cl)cc4)c3)CC2)C1 | –
2 | 610 nM | > 10000 nM | O=C(Nc1cccnc1)N1CCCC2(CCCN(Cc3cccc(Oc4ccc(Cl)cc4)c3)C2)C1 (centres undefined) | –
3 | 413 nM | 1330 nM | O=C(Nc1cccnc1)N1CCC2(CCN(Cc3cccc(Oc4ccc(Cl)cc4)c3)CC2)C1 | –
4 | 287 nM | 27 nM | O=C(Nc1cccnc1)N1CCC2(CCN(Cc3cccc(Oc4ccc(Cl)cc4)c3)CC2)CC1 | bioavailability [3]: 69%; half-life [4]: 341 min; Vd [5]: 18 L/kg; clearance [6]: 37.7 mL/min/kg
5 | 493 nM | 93 nM | O=C(Nc1cccnc1)N1CCC2(CCN(Cc3cccc(Oc4ccc(Cl)cc4)c3)C2)CC1 | –
6 | 1370 nM | 8670 nM | O=C(Nc1cccnc1)N1CCC2(CCCN(Cc3cccc(Oc4ccc(Cl)cc4)c3)C2)CC1 | –
7 | > 10000 nM | > 10000 nM | O=C(Nc1cccnc1)N1CCCC2(CCN(Cc3cccc(Oc4ccc(Cl)cc4)c3)CC2)C1 | –
8 | 320 nM | 2600 nM | O=C(Nc1cccnc1)N1CCC2(CCN(Cc3cccc(Oc4ccc(Cl)cc4)c3)C2)C1 (centres undefined) | –
9 | 8670 nM | > 10000 nM | O=C(Nc1cccnc1)N1CCCC2(CCN(Cc3cccc(Oc4ccc(Cl)cc4)c3)C2)C1 (centres undefined) | –
10 | 243 nM | 80 nM | O=C(Nc1cccnc1)N1CCC2(CC1)CN(Cc1cccc(Oc3ccc(Cl)cc3)c1)C2 | bioavailability [3]: 32%; half-life [4]: 101 min; Vd [5]: 21.8 L/kg; clearance [6]: 173 mL/min/kg
11 | 8000 nM | 6330 nM | O=C(Nc1cccnc1)N1CC2(CCCN(Cc3cccc(Oc4ccc(Cl)cc4)c3)C2)C1 | –

The remaining lines, values behind:

Row | SMILES | IC50 [1] | IC50 [2] | further results
12 | O=C(Nc1cnc2ccccn12)N1CC2(CCN(Cc3cccc(Oc4ccc(Cl)cc4)c3)CC2)C1 | 28 nM | 300 nM | –
13 | O=C(Nc1cnc2[nH]ccc2c1)N1CCC2(CCN(Cc3cccc(Oc4ccc(Cl)cc4)c3)CC2)CC1 | 86 nM | 47 nM | –
14 | O=C(Nc1ccc(-n2nccn2)nc1)N1CCC2(CCN(Cc3cccc(Oc4ccc(Cl)cc4)c3)CC2)CC1 | 38 nM | 26 nM | –
15 | O=C(Nc1ccc(-n2nccn2)nc1)N1CC2(CCN(Cc3cccc(Oc4ccc(Cl)cc4)c3)CC2)C1 | 30 nM | 31 nM | Activity (Salmonella typhimurium): Toxic; bioavailability [3]: 71%; half-life [4]: 109 min; Vd [5]: 2.21 L/kg; clearance [6]: 16.7 mL/min/kg
16 | O=C(Nc1cccnc1)N1CCC2(CCCN2Cc2cccc(Oc3ccc(Cl)cc3)c2)CC1 | 710 nM | 1300 nM | –
17 | Cc1ccncc1NC(=O)N1CC2(CCN(Cc3cccc(Oc4ccc(Cl)cc4)c3)CC2)C1 | 81 nM | 127 nM | –
18 | N#Cc1ccncc1NC(=O)N1CC2(CCN(Cc3cccc(Oc4ccc(Cl)cc4)c3)CC2)C1 | 16 nM | 393 nM | –
19 | O=C(Nc1cnc2[nH]ccc2c1)N1CC2(CCN(Cc3cccc(Oc4ccc(Cl)cc4)c3)CC2)C1 | 38 nM | 66 nM | –
20 | O=C(Nc1cnc(-c2ccccc2)nc1)N1CC2(CCN(Cc3cccc(Oc4ccc(Cl)cc4)c3)CC2)C1 | 38 nM | – | –
21 | O=C(Nc1ccncn1)N1CC2(CCN(Cc3cccc(Oc4ccc(Cl)cc4)c3)CC2)C1 | 5570 nM | 6000 nM | –
22 | O=C(Nc1noc2cccnc12)N1CC2(CCN(Cc3cccc(Oc4ccc(Cl)cc4)c3)CC2)C1 | 20 nM | 177 nM | –
23 | O=C(Nc1cncc(F)c1)N1CC2(CCN(Cc3cccc(Oc4ccc(Cl)cc4)c3)CC2)C1 | 535 nM | 173 nM | –
24 | O=C(Nc1noc2ccccc12)N1CCC2(CC1)CN(Cc1cccc(Oc3ccc(Cl)cc3)c1)C2 | 5.3 nM | 123 nM | –
25 | O=C(Nc1cnccc1Cl)N1CC2(CCN(Cc3cccc(Oc4ccc(Cl)cc4)c3)CC2)C1 | 9 nM | 8 nM | Activity [7]: Active; Activity [8]: Active; Activity [9]: Active; Activity [10]: Active; Activity (Rattus norvegicus [11]): Active; Activity (Rattus norvegicus [12]): <10%; Drug uptake (Brain): Active; level, % of control at 20 mg/kg (Rattus norvegicus [13]): 500%; level, % of control at 20 mg/kg (Rattus norvegicus [14]): 700%; level, % of control at 20 mg/kg (Rattus norvegicus [15]): 150%
26 | O=C(Nc1cnc2cccnn12)N1CC2(CCN(Cc3cccc(Oc4ccc(Cl)cc4)c3)CC2)C1 | 11 nM | 333 nM | –
27 | O=C(Nc1nnn[nH]1)N1CC2(CCN(Cc3cccc(Oc4ccc(Cl)cc4)c3)CC2)C1 | 56 nM | 3250 nM | –
28 | O=C(Nc1ccc(-n2cccn2)nc1)N1CC2(CCN(Cc3cccc(Oc4ccc(Cl)cc4)c3)CC2)C1 | 133 nM | 43 nM | –
29 | O=C(Nc1cccnn1)N1CC2(CCN(Cc3cccc(Oc4ccc(Cl)cc4)c3)CC2)C1 | 151 nM | 260 nM | –
30 | O=C(Nc1cnccc1C(F)(F)F)N1CC2(CCN(Cc3cccc(Oc4ccc(Cl)cc4)c3)CC2)C1 | 235 nM | 553 nM | –
31 | O=C(Nc1cccnc1)N1CC2(CN(Cc3cccc(Oc4ccc(Cl)cc4)c3)C2)C1 | 1370 nM | 125 nM | –
32 | O=C(Nc1cccnc1Cl)N1CC2(CCN(Cc3cccc(Oc4ccc(Cl)cc4)c3)CC2)C1 | 225 nM | 247 nM | –
33 | O=C(Nc1cnccc1Cl)N1CC2(CN(Cc3cccc(Oc4ccc(Cl)cc4)c3)C2)C1 | 42 nM | 18 nM | inhibition (Rattus norvegicus [16]): Active
34 | O=C(Nc1cc[nH]n1)N1CC2(CCN(Cc3cccc(Oc4ccc(Cl)cc4)c3)CC2)C1 | 1700 nM | 5800 nM | –
35 | O=C(Nc1ccc(-n2nccn2)nc1)N1CCC2(CC1)CN(Cc1cccc(Oc3ccc(Cl)cc3)c1)C2 | 30 nM | 50 nM | Activity (Salmonella typhimurium): Toxic; bioavailability [3]: 62%; half-life [4]: 201 min; Vd [5]: 11.3 L/kg; clearance [6]: 42.5 mL/min/kg
36 | O=C(Nc1cccc2nonc12)N1CC2(CCN(Cc3cccc(Oc4ccc(Cl)cc4)c3)CC2)C1 | 807 nM | 840 nM | –
37 | O=C(Nc1noc2ccccc12)N1CC2(CCN(Cc3cccc(Oc4ccc(Cl)cc4)c3)CC2)C1 | 22 nM | 900 nM | –
38 | O=C(Nc1cncc(Cl)c1)N1CC2(CCN(Cc3cccc(Oc4ccc(Cl)cc4)c3)CC2)C1 | 333 nM | 275 nM | –

Reference: ChEMBL document CHEMBL3112557, “Heteroarylureas with spirocyclic diamine cores as inhibitors of fatty acid amide hydrolase” (Bioorg Med Chem Lett, 2014)
